Experimental data of several laboratories.
Lines come from different studies, so protocols differ.
Target: Tyrosine-protein kinase HCK (HCK, Homo sapiens, UniProt P08631)

Structure (SMILES) | assay | setting | remaining binding
FC(F)(F)Oc1cccc(-c2cnc3ccc(-c4ccncc4)nn23)c1 | cell-free assay, competition with immobilised ligand | 5 µM | 71%
Cc1cnn2ncc(-c3ccnc(N(C)C)n3)c2c1 | binding | 1 µM | 100%
COc1cnc(Nc2cccc(S(N)(=O)=O)c2)nc1N1CCN(c2ccccc2)C(=O)C1 | binding, competition with immobilised ligand | 1 µM | 100%
O=C(NCc1ncc(C(F)(F)F)cc1Cl)c1ccc2c(c1)C1(CCS(=O)(=O)CC1)[C@@H](C1CC1)N2S(=O)(=O)c1ccc(F)cc1 | cell-free assay, competition with immobilised ligand | 1 µM | 86%
CN(C)c1nccc(-c2cnn3ncccc23)n1 | binding | 1 µM | 100%
O=C(Nc1cnc(Oc2ccc(F)cc2)nc1)N1CCc2ncccc2[C@@H]1c1ccc(F)cc1 | cell-free assay, competition with immobilised ligand | 1 µM | 96%
C[C@@H]1CCN(c2nccc(-c3cnn4ncccc34)n2)C1 | binding | 1 µM | 84%
Nc1ncc2c(n1)-c1c([nH]c3ccc(C#CC4CC4)cc13)CCCC2 | binding, competition with immobilised ligand | 1 µM | 100%
C=CC(=O)N1CCC(C(=O)NCC(=O)N2CCN(c3nc(-c4cnc(N)nc4C(F)F)nc(N4CCOCC4)n3)CC2)CC1 | binding, competition with immobilised ligand | 1 µM | 86%
CCOCCn1cc(C(=O)Nc2ccc(-n3nc(-c4cccnc4)cc3C(F)(F)F)cn2)ccc1=O | cell-free assay, competition with immobilised ligand | 1 µM | 93%
O=C(c1ccc(Nc2ncc(Cl)c(-c3cc4ccccc4s3)n2)cc1)N1CCC(N2CCCC2)CC1 | binding, competition with immobilised ligand | 1 µM | 100%
COc1ncc2cc3ccccc3nc2c1C#N | cell-free assay, competition with immobilised ligand | 5 µM | 100%
O=C(NCCCN1CCOCC1)c1ccc(Nc2nccc(-c3cc4ccccc4s3)n2)cc1 | binding, competition with immobilised ligand | 1 µM | 95%
CN(C)c1nccc(-c2cnc3ncccn23)n1 | binding | 1 µM | 100%
O=C(NCC1CCOCC1)c1n[nH]cc1NC(=O)c1c(F)cccc1F | binding, competition with immobilised ligand | 1 µM | 100%
O=C1NC(c2ccccn2)Sc2ccccc21 (stereo not drawn) | cell-free assay, competition with immobilised ligand | 1 µM | 90%
O=C(NCCCN1CCOCC1)c1ccc(Nc2ncc(Cl)c(-c3ccc(Cl)s3)n2)cc1 | binding, competition with immobilised ligand | 1 µM | 100%
CO[C@@H](C)c1c(Nc2ccc([C@H](N(C)C(=O)C3CCS(=O)(=O)CC3)C(F)(F)F)cc2)cnc2cc(Cl)nn12 | cell-free assay, competition with immobilised ligand | 1 µM | 100%
c1cnn2ncc(-c3ccnc(N4CCC45COC5)n3)c2c1 | binding | 1 µM | 90%
CCS(=O)(=O)c1cc2cc(C[C@](O)(CC(C)(C)c3ccc(F)cc3C(N)=O)C(F)(F)F)[nH]c2cn1 | cell-free assay, competition with immobilised ligand | 1 µM | 100%
N[C@@H]1CCN(c2nccc(-c3cnn4ncccc34)n2)C1 | binding | 1 µM | 100%
